Measured values reported in ChEMBL document CHEMBL3392956, “Evaluation of synthetic naphthalene derivatives as novel chemical chaperones that mimic 4-phenylbutyric acid” (Bioorg Med Chem Lett, 2015).
Activity calls are given as the source filed them. The rule behind the calls is not given here.

Assays:
[1] = Chemical chaperone activity assessed as suppression of alpha-lactalbumin-bovine serum albumin aggregation at 0.3 mM by turbidity assay; assay type: physicochemical; conditions: 300 µM
Procedure, shortened: (§1)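 Reduced alpha-lactalbumin (r-LA) was made by incubating LA with 5 mM dithiothreitol and 2.5 mM EDTA for 30 min at 25 °C. Aggregation was started at 37 °C by adding denatured bovine serum albumin, with DMSO vehicle or compound present. Turbidity was read as optical density at 488 nm and expressed relative to the matching controls. Values are means ± SE of four independent experiments.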

SH-SY5Y = assay: Protection against ER stress-induced human SH-SY5Y cell damage assessed as cell viability at 0.1 mM after 48 hrs by crystal violet assay; assay type: functional, cell-based
Procedure, shortened: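 Human neuroblastoma SH-SY5Y cells stably expressing Pael-R–FLAG were incubated with or without compound at 0.1, 0.5 or 1.0 mM for 48 h. Viability was determined by crystal violet assay. Values are means ± SE of three independent experiments.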

[2] = Chemical chaperone activity assessed as suppression of alpha-lactalbumin-bovine serum albumin aggregation at 3 mM by turbidity assay; assay type: physicochemical; conditions: 3000 µM; procedure, shortened: as §1

| Activity [1] | Activity [2] | SMILES | Activity (SH-SY5Y) |
| --- | --- | --- | --- |
| Active |  | COc1ccc2cc(CCCCC(=O)O)ccc2c1 | Active |
| Active |  | COc1ccc2ccccc2c1/C=C/C(=O)O | Active |
| Active |  | COc1ccc(/C=C/C(=O)O)c2ccccc12 | Active |
| Active |  | COc1ccc2cc(/C=C/C(=O)O)ccc2c1 | Active |
| Active |  | COc1ccc2ccccc2c1CCC(=O)O | Active |
| Active |  | COc1ccc2cc(CC/C=C/C(=O)O)ccc2c1 | Active |
| Active |  | COc1ccc(CCC(=O)O)c2ccccc12 | Active |
| Active |  | COc1ccc(CCCCC(=O)O)c2ccccc12 | Active |
| Active |  | COc1ccc2ccccc2c1CC/C=C/C(=O)O | Active |
|  | Active | O=C(O)CCCc1ccccc1 | Active |
| Active |  | COc1ccc2ccccc2c1CCCCC(=O)O | Active |
| Active |  | COc1ccc2cc(CCC(=O)O)ccc2c1 | Active |
